Values after ≈ are worked out from the molar mass of the structure shown.
How the values were obtained:
143B [1] = assay: In vitro cell cytotoxicity against 143B-LTK cell lines expressed in HSV-1 TK; type: functional; settings: Homo sapiens
In short: (§1)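 MTT assay. KBALB, KBALB-STK, 143B and 143B-LTK cells were grown in DMEM with 10% FBS; EMT-6 cells in Waymouth medium with 12.5% FBS. Cells were seeded at 8 × 10² per well and grown 24 h. Compound in DMEM was added for 3 days at 37 °C in 5% CO2, followed by MTT for 4 h, DMSO solubilisation and blank-corrected A540. CC50 is the concentration cutting A540 to 50% of control, mean of n = 6.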

[2] = Compound was tested for in vitro nitric oxide release in the presence of 18 mM L-cysteine at 1 h; type: functional
In short: (§2)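 Compound (2 mM stock in 0.1 M phosphate buffer pH 7.4) was mixed 1:1 with freshly made 36 mM L-cysteine in the same buffer and incubated at 37 °C for 1 or 16 h without air. The mixture was exposed to air for 10 min, then Griess reagent was added. A540 was read after 10 min. Nitrite was calculated from a 0–60 μM sodium nitrite standard curve, n = 3.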

Monkey = assay: (§3) Antiviral activity against Punta toro virus in vero cell cultures; type: functional, organism-based, Chlorocebus sabaeus; settings: Cercopithecidae
Rattus norvegicus [3] = species: Rattus norvegicus; assay: Compound was tested for in vitro nitric oxide release in the presence of rat serum at 1 h; type: functional
In short: (§4)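 Compound (1 × 10⁻² M stock) was mixed 1:9 with filtered rat serum. It was incubated at 37 °C for 1 or 16 h with 0.2 U/mL Aspergillus nitrate reductase, 50 mM HEPES, 5 μM FAD and 0.1 mM NADPH. Leftover NADPH was removed with lactate dehydrogenase plus pyruvate over 10 min. Griess reagent was added and A540 read after 10 min at 25 °C. % NO release came from a nitrite standard curve, n = 3.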

Rattus norvegicus [4] = species: Rattus norvegicus; assay: Compound was tested for in vitro nitric oxide release in the presence of rat serum at 16 h; type: functional; in short: as §4
Coxsackievirus B4 = assay: Antiviral activity against coxsackie B4 virus; type: functional, organism-based; settings: Enterovirus B
Human respirovirus 3 = assay: Antiviral activity against parainfluenza-3 virus; type: functional, organism-based
Sindbis virus = assay: Antiviral activity against sindbus virus; type: functional, organism-based
[5] = tested on: Respiratory syncytial virus; assay: Antiviral activity against respiratory syncytial virus in Hela cell cultures; type: functional, organism-based; settings: human respiratory syncytial virus
[6] = tested on: Mammalian orthoreovirus 1; assay: Antiviral activity against reovirus-1; type: functional, organism-based
143B [7] = assay: In vitro cell cytotoxicity against 143-B cell lines (Human osteosarcoma cell line); type: functional; in short: as §1
KBALB cell line = assay: In vitro cell cytotoxicity against KBALB cell line (transformed fibroblast sarcoma cell line); type: functional; settings: Mus musculus; in short: as §1
KBALB-STK = assay: In vitro cell cytotoxicity against KBALB-STK cell lines expressed in HSV-1 TK; type: functional; settings: Mus musculus; in short: as §1
[8] = Compound was tested for in vitro nitric oxide release in the presence of 18 mM L-cysteine at 16 h; type: functional; in short: as §2
[9] = (§5) In vitro cell cytotoxicity against EMT-6 cell lines; type: functional; settings: Mus musculus, EMT6; in short: as §1
Punta Toro virus = assay: as §3; type: functional, organism-based
EMT6 = assay: as §5; type: functional; settings: Mus musculus; in short: as §1
Human alphaherpesvirus 1 [10] = assay: (§6) Inhibitory activity against herpes simplex virus […]; type: functional, organism-based
Human alphaherpesvirus 2 [11] = assay: as §6; type: functional, organism-based
Vaccinia virus = assay: Inhibitory activity against vaccinia virus; type: functional, organism-based; settings: Orthopoxvirus vaccinia
Human alphaherpesvirus 1 [12] = assay: Inhibitory activity against HSV-1; type: functional, organism-based
Human alphaherpesvirus 2 [13] = assay: Inhibitory activity against HSV-2; type: functional, organism-based
[14] = Compound was tested for in vitro nitric oxide release in the presence of 18 mM L-cysteine at 16h; type: functional; in short: as §2

SMILES: O=c1ccn([C@H]2C[C@H](O[N+](=O)[O-])[C@@H](CO)O2)c(=O)[nH]1
- CC50 (143B [1]): 850 µM
- NO release [2]: 4.9%
- IC50 (Monkey): > 80 µg/mL
- NO release (Rattus norvegicus [3]): 7.7%
- NO release (Rattus norvegicus [4]): 9%
- IC50 (Coxsackievirus B4): > 80 µg/mL
- IC50 (Human respirovirus 3): > 80 µg/mL
- IC50 (Sindbis virus): > 80 µg/mL
- IC50 [5]: > 80 µg/mL
- IC50 [6]: > 80 µg/mL

SMILES: O=c1[nH]c(=O)n([C@H]2C[C@H](O)[C@@H](CO[N+](=O)[O-])O2)cc1I
- CC50 (143B [7]): 340 µM
- CC50 (143B [1]): 21 µM
- CC50 (KBALB cell line): 340 µM
- CC50 (KBALB-STK): 250 µM
- NO release [2]: 3.7%
- NO release [8]: 36.4%
- NO release (Rattus norvegicus [3]): 3.9%
- NO release (Rattus norvegicus [4]): 4.7%

SMILES: Nc1ccn([C@H]2C[C@H](O[N+](=O)[O-])[C@@H](CO)O2)c(=O)n1
- CC50 (143B [1]): 200 µM
- NO release [2]: 1.5%
- NO release [8]: 17.1%
- NO release (Rattus norvegicus [3]): 18.8%
- NO release (Rattus norvegicus [4]): 20.2%

SMILES: O=[N+]([O-])O[C@H]1CO[C@H]2[C@@H]1OC[C@H]2O[N+](=O)[O-] [ISOSORBIDE DINITRATE]
- CC50 (143B [7]): 600 µM
- CC50 (143B [1]): 700 µM
- CC50 (KBALB cell line): 970 µM
- CC50 (KBALB-STK): 650 µM
- NO release [2]: 3.5%
- NO release [8]: 24%
- NO release (Rattus norvegicus [3]): 1.9%
- NO release (Rattus norvegicus [4]): 2.6%

SMILES: O=c1[nH]c(=O)n([C@H]2C[C@H](O)[C@@H](CO)O2)cc1I [IDOXURIDINE]
- CC50 (143B [7]): 7000 µM
- CC50 (143B [1]): 7400 µM
- CC50 [9]: 380 µM
- CC50 (KBALB cell line): 97 µM
- CC50 (KBALB-STK): 10 µM

SMILES: O=c1[nH]c(=O)n([C@H]2C[C@H](O)[C@@H](CO)O2)cc1F [FLOXURIDINE]
- CC50 (143B [7]): 90 µM
- CC50 (143B [1]): 100 µM

SMILES: Cc1cn([C@H]2C[C@H](O[N+](=O)[O-])[C@@H](CO)O2)c(=O)nc1N
- CC50 (143B [1]): 1000 µM
- NO release [2]: 3.8%
- NO release [8]: 50.3%
- NO release (Rattus norvegicus [3]): 47.1%
- NO release (Rattus norvegicus [4]): 59.5%

SMILES: Cc1cn([C@H]2C[C@H](O)[C@@H](CO)O2)c(=O)[nH]c1=O [DOXRIBTIMINE]
- CC50 [9]: 130 µM
- CC50 (KBALB cell line): 95 µM
- CC50 (KBALB-STK): 100 µM

SMILES: O=c1[nH]c(=O)n([C@H]2C[C@H](O[N+](=O)[O-])[C@@H](CO)O2)cc1F
- CC50 (143B [7]): 2.4 µM
- CC50 (143B [1]): 74 µM
- CC50 [9]: 6.2 µM
- CC50 (KBALB cell line): 8 µM
- CC50 (KBALB-STK): 3.5 µM
- NO release [2]: 0%
- NO release [8]: 3.8%
- NO release (Rattus norvegicus [3]): 4%
- NO release (Rattus norvegicus [4]): 6.6%
- IC50 (Coxsackievirus B4): > 80 µg/mL
- IC50 (Human respirovirus 3): > 80 µg/mL
- IC50 (Punta Toro virus): > 80 µg/mL
- IC50 (Sindbis virus): > 80 µg/mL
- IC50 [5]: > 80 µg/mL
- IC50 [6]: > 80 µg/mL

SMILES: O=c1ccn([C@H]2C[C@H](O)[C@@H](CO[N+](=O)[O-])O2)c(=O)[nH]1
- CC50 (KBALB cell line): 1000 µM
- NO release [2]: 5.4%
- NO release [8]: 59.9%
- NO release (Rattus norvegicus [3]): 2.9%
- NO release (Rattus norvegicus [4]): 4.4%

SMILES: O=c1[nH]c(=O)n([C@H]2C[C@H](O[N+](=O)[O-])[C@@H](CO)O2)cc1I
- CC50 (143B [7]): 580 µM
- CC50 (143B [1]): 410 µM
- CC50 (EMT6): 23 µM
- IC50 (Human alphaherpesvirus 1 [10]): 48 µg/mL (≈ 120 µM)
- IC50 (Human alphaherpesvirus 2 [11]): 48 µg/mL (≈ 120 µM)
- CC50 (KBALB cell line): 240 µM
- CC50 (KBALB-STK): 260 µM
- NO release [2]: 3.9%
- NO release [8]: 37.6%
- IC50 (Monkey): > 80 µg/mL
- NO release (Rattus norvegicus [3]): 12.3%
- NO release (Rattus norvegicus [4]): 13.2%
- IC50 (Coxsackievirus B4): > 80 µg/mL
- IC50 (Human respirovirus 3): > 80 µg/mL
- IC50 (Vaccinia virus): 48 µg/mL (≈ 120 µM)
- IC50 (Sindbis virus): > 80 µg/mL
- IC50 [5]: > 80 µg/mL
- IC50 [6]: > 80 µg/mL

SMILES: O=c1[nH]c(=O)n([C@H]2C[C@H](O)[C@@H](CO)O2)cc1/C=C/I
- IC50 (Human alphaherpesvirus 1 [12]): 0.0051 µg/mL (≈ 0.0134 µM)
- IC50 (Human alphaherpesvirus 2 [13]): 80 µg/mL (≈ 210 µM)
- IC50 (Vaccinia virus): 2.3 µg/mL (≈ 6.05 µM)

SMILES: Nc1nc(=O)n([C@H]2C[C@H](O[N+](=O)[O-])[C@@H](CO)O2)cc1I
- CC50 (143B [7]): 200 µM
- CC50 (143B [1]): 200 µM
- CC50 (EMT6): 340 µM
- CC50 (KBALB cell line): 1000 µM
- CC50 (KBALB-STK): 250 µM
- NO release [2]: 4%
- NO release [8]: 47.2%
- NO release (Rattus norvegicus [3]): 12.5%
- NO release (Rattus norvegicus [4]): 17.6%

SMILES: Cc1cn([C@H]2C[C@H](O)[C@@H](CO[N+](=O)[O-])O2)c(=O)[nH]c1=O
- CC50 (KBALB-STK): 300 µM
- NO release [2]: 5%
- NO release [14]: 59.8%
- NO release (Rattus norvegicus [3]): 3.6%
- NO release (Rattus norvegicus [4]): 4.8%

SMILES: Cc1cn([C@H]2C[C@H](O[N+](=O)[O-])[C@@H](CO)O2)c(=O)[nH]c1=O
- CC50 (KBALB cell line): 1000 µM
- CC50 (KBALB-STK): 7000 µM
- NO release [2]: 4.9%
- NO release [8]: 53.6%
- NO release (Rattus norvegicus [3]): 7.4%
- NO release (Rattus norvegicus [4]): 7.4%
- IC50 (Coxsackievirus B4): > 80 µg/mL
- IC50 (Human respirovirus 3): > 80 µg/mL
- IC50 (Punta Toro virus): > 80 µg/mL
- IC50 (Sindbis virus): > 80 µg/mL
- IC50 [5]: > 80 µg/mL
- IC50 [6]: > 80 µg/mL

Reference: ChEMBL document CHEMBL1136729, “Synthesis of 3'- and 5'-nitrooxy pyrimidine nucleoside nitrate esters: "nitric oxide donor" agents for evaluation as anticancer and antiviral agents” (J Med Chem, 2003)
